From ChEMBL document CHEMBL2029255, “Quantitative and site-directed chemical modification of hypocrellins toward direct drug delivery and effective photodynamic activity” (J Med Chem, 2012) come the findings set out here.

In general, solubility refers to the concentration that dissolves in the medium under given conditions. As a reminder, the IC50 is the concentration that inhibits the measured activity by half.

SMILES strings stand for the structures. ≈ marks a conversion by molar mass, not a printed value. Calls of active or inactive are those of the source. The rule behind the calls is not given here.

The nature of series [1]: Drug uptake in liposomes after 2 hrs. The class given is ADME, subcellular, Liposome. The following applies: artificial membrane. Summed up:
(§1)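 Liposomes of egg phosphatidylcholine and cholesterol (film-ultrasonic method), 0.08 g/L in PBS pH 7.4. Compound from DMSO stock (2 mg/mL) diluted in PBS to 0–8 μM final, added to liposomes with stirring; absorption spectra recorded over time; peak absorbance plotted against concentration at the equilibration time (2, 4 or 5 h, depending on compound).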

Series [2] in a line: Solubility of the compound in phosphate buffered saline at pH 7.4 after 12 hrs. The class given is physicochemical. Summed up: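 Compound dissolved in PBS (pH 7.4) at a series of concentrations, kept 12 h in dark; absorption spectra recorded and absorbance plotted against concentration to derive solubility; mean of three independent experiments ± SEM.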
A short description of series [3]: 1-Octanol-phosphate buffered saline partition coefficient of the compound at pH 7.4.
The nature of series [4]: Drug uptake in liposomes after 5 hrs. The class given is ADME, subcellular, Liposome. The following applies: artificial membrane. Put shortly:
as §1

The test system of series [5] is BGC-823. Description: Cytotoxicity against human BGC823 cells assessed as cell death up to 76 nM after 24 hrs by MTT assay. The class given is functional, cell-based. Put shortly:
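Dark toxicity: BGC823 cells in DMEM/5% FBS seeded at 5 × 10^5 cells/mL, 24 h at 37 °C, 5% CO2; photosensitizer (0–76 nM) in FBS-free DMEM 5 h in dark; fresh medium, no irradiation, 24 h in dark; survival by MTT (90 min), formazan in DMSO, OD 570 nm.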
(Tetrazolium dyes change colour on reduction, which living cells bring about.)

Series [6] in a line: Photosensitization activity of the compound assessed as singlet oxygen production by DPA-bleaching method. The class given is physicochemical.
Series [7] concerns BGC-823. The series is described as follows: Cytotoxicity against human BGC823 cells assessed as cell death preincubated for 5 hrs in dark condition followed by irradiation with a 532 nm laser of 20 J/cm2 for 1000 seconds measured after 24 hrs by MTT assay. Particulars: BGC-823, light or radiation study. It is filed as functional, cell-based. Summed up:
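BGC823 cells in DMEM/5% FBS seeded at 5 × 10^5 cells/mL, 24 h at 37 °C, 5% CO2; photosensitizer (0, 19, 38, 57, 76 nM) in FBS-free DMEM, 5 h in dark; medium replaced, 532 nm laser irradiation 20 J/cm2 (20 mW/cm2) for 1000 s; 24 h dark; MTT 90 min, DMSO, OD 570 nm. IC50 = concentration killing 50% of cells.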

Series [8] concerns BGC-823. The series is described as follows: Cellular uptake in human BGC823 cells at 1 uM after 5 hrs by laser confocal fluorescence microscope analysis. The class given is ADME, cell-based. Particulars: bgc-823, 5 h. Summed up: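 BGC823 cells seeded on coverslips at 1 × 10^5, grown overnight at 37 °C, 5% CO2; medium removed, incubated with compound (1 μM) 5 h at 37 °C; rinsed three times with PBS, imaged by confocal microscopy with 488 nm argon laser excitation, emission 650–750 nm collected. Control without photosensitizer.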

Series [9] is described as follows: Drug uptake in liposomes after 4 hrs. It is filed as ADME, subcellular, Liposome. The following applies: artificial membrane. Put shortly: as §1

In turn, `COc1c2c3c4c(c(NCCS(=O)(=O)O)c(=O)c5c(O)cc(OC)c(c6c(OC)cc(O)c(c1=O)c63)c54)CC(C)=C2C(C)=O` came in with a Drug uptake in series [1] of 3 µM. In series [2], this molecule gave a solubility at 12 h of 9200 µg/mL (≈ 14.8 mM). In series [3], this molecule displayed a PC of 2.2.
In [2], `COC1=C(C(C)=O)C2=C(C)Cc3c(OC)c(=O)c(O)c4cc(OC)c5c(OC)cc(O)c6c(c2c3c4c56)C1=O` returned a solubility at 12 h of 4.6 µg/mL (≈ 0.0087 mM). This molecule returned a Drug uptake in series [4] of 7 µM. The outcome with BGC-823 [5] was inactive. In addition, in series [6], the Activity is listed as 0.76. In addition, the half-inhibitory concentration (IC50) with BGC-823 [7] came to 40 nM.
Turning to `COc1c2c3c4c(c(OC)c(=O)c5c(O)cc(OC)c(c6c(OC)cc(O)c(c1=O)c63)c54)C(/C(C)=N/CCCCS(=O)(=O)O)=C(C)C2`, the concentration in solution in series [2] (solubility at 12 h) came to 3900 µg/mL (≈ 5.88 mM). In [3], this molecule displayed a PC of 7.5. Moreover, the outcome in the series on BGC-823 [5] was inactive. Also, in [6], the Activity is on record as 0.94. Further, the IC50 in the series on BGC-823 [7] is 54 nM.
Regarding `COc1c2c3c4c(c(OC)c(=O)c5c(O)cc(OC)c(c6c(OC)cc(O)c(c1=O)c63)c54)C(/C(C)=N/CCCCCCS(=O)(=O)O)=C(C)C2`, the solubility at 12 h in series [2] is 200 µg/mL (≈ 0.289 mM). Further, in series [6], the Activity is given as 1.01.
Consider `COc1c2c3c4c(c(OC)c(=O)c5c(O)cc(OC)c(c6c(OC)cc(O)c(c1=O)c63)c54)C(/C(C)=N/CCCCCS(=O)(=O)O)=C(C)C2`, for which the solubility at 12 h in series [2] was 1700 µg/mL (≈ 2.51 mM). For the same molecule, in series [3], the PC was 9. The figures for the Drug uptake entry (with BGC-823 [8]; in [9]) were “Active” and 6.5 µM, respectively. Besides, the outcome with BGC-823 [5] was inactive. The Activity in series [6] is 0.98. The IC50 with BGC-823 [7] amounted to 22 nM.
Regarding `COc1c2c3c4c(c(OC)c(=O)c5c(O)cc(OC)c(c6c(OC)cc(O)c(c1=O)c63)c54)C(/C(C)=N/CCCS(=O)(=O)O)=C(C)C2`, the concentration in solution in series [2] (solubility at 12 h) was 6600 µg/mL (≈ 10.2 mM). For the same molecule, the PC in [3] was 4.8.
